Compound activity: PubChem, several laboratories
Shown are actives, neighbours in structure and some others; about 4.6% of the full set was active somewhere.
Arrestin-AP2 inh = inhibitors of human beta-arrestin and AP2 interaction; AID 504490; 340,000 tested, 0.31% active; inhibition, % at 10 µM; FITC-arrestin peptide / GST-AP2 beads, flow cytometry; AP2 beta2 appendage carries R879A mutation;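 active means inhibition above a set limit, near 3 SD of compounds lacking own fluorescence, cut at about 54% in these data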;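 further: plate controls were DMSO wells for no effect and 5 µM unlabelled arrestin peptide for full effect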
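Material – GST-tagged AP2 beta2-adaptin appendage (R879A) on 4 µm glutathione beads · Probe or stimulus – fluorescein-tagged arrestin peptide at 50 nM final · Timing – 12 min plus 1 h, RT · Detection – bead flow cytometry, FITC channel · Read-out basis – inhibition as reduced fluorescein signal on beads, percent · Medium – PBS plus Tween 20 (0.05%) and BSA (0.1%)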
PolyA inhibitor = yeast polyadenylation inhibition. S. cerevisiae SKY197-pL101 polyadenylation reporter, beta-gal luminescence; efflux-impaired pdr1/pdr3 knockout yeast; score 100 = 6 SD above DMSO. activity score, % at 12 µM. 300,000 tested, 0.02% active;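 active means lowest replicate activity score at least 50, where 100 means six control SD above control mean; inconclusive means lowest score under 50 but half or more replicates reach 50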;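 further: yeast exposed to compound for 9 h at 30 °C; higher score means more reporter readthrough which indicates perturbed polyadenylation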
ALR inh = human ALR oxidase inhibition via reduced H2O2 | P55789 | 290,000 tested, 3.8% active | inhibition, % (no concentration beside the values) | purified ALR, DTT oxidation, H2O2 HRP-luminol luminescence;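 active means mean replicate inhibition above about 79%, with every replicate also reaching it, limit read from the data; inconclusive means only one of the two criteria met; inactive means mean below limit and not every replicate reaching it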
Target sequence (P55789 whole entry, looked up): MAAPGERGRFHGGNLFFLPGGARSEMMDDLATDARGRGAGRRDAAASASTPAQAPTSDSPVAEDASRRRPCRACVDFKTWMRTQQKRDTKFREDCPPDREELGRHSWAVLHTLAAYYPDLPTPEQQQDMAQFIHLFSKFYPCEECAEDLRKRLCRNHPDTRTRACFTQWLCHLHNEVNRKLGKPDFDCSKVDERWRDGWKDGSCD
NALP1 inh = NALP1 inhibition | inhibition, % at 10 µM | 280,000 tested, 0.61% active | S. cerevisiae NALP1/ASC/caspase-1 growth, X-gal OD620, 72 h | AID 2071; in the data active means inhibition mostly above about 24%, no sharp cut-off; inactive means mostly below about 32%
NALP3 yeast inh = inhibitors of NALP3 inflammasome in yeast; Yeast reconstituted NLRP3/ASC/caspase-1, beta-gal luminescence, 24 h; inhibition, % at 10 µM; 330,000 tested, 0.39% active;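 active means inhibition of 50% or more; inactive means inhibition below 50%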;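 further: plate controls were induced DMSO wells for no effect and uninduced yeast grown without galactose for full effect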
Pemphigus Ab inh = inhibitors of pemphigus antibody binding to human desmoglein-3. P32926. DSG3-coupled beads, scFv-anti-DSG3-GFP binding, flow cytometry; hits give low values. binding (percent of control), % at 10 µM. 310,000 tested, 0.48% active;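 active means binding more than 3 SD below its plate's average and above zero; inconclusive means below that plate limit but binding exactly zero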;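 further: hits lower antibody fragment binding to DSG3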
Starred values were filed as active, the others as inactive; ? = inconclusive; . = not tested or not shown.

SMILES | Arrestin-AP2 inh | PolyA inhibitor | ALR inh | NALP1 inh | NALP3 yeast inh | Pemphigus Ab inh
COc1ccc(NC(=O)CSc2n[nH]c(=O)n2C2CC2)cc1Cl | 10.9 | . | . | . | 7.2 | 105.3
CC1(C)N=C(C(=O)c2ccccc2)N(O)C1(C)O (stereo unspecified) | 7.6 | -9.8 | -0.3 | 33.1* | 10.8 | 91.2
COc1cc(OC)cc(C(=O)NCC2CCCN(C(=O)c3csc(C(C)C)n3)C2)c1 (stereo unspecified) | -3.0 | -4.1 | -7.1 | 3.7 | 14.2 | 103.9
O=C1C[C@@H](c2ccc(O[C@@H]3O[C@H](CO)[C@@H](O)[C@H](O)[C@H]3O)cc2)Oc2cc(O)ccc21 | 9.7 | 7.2 | . | 21.5 | 1.9 | 108.5
Cc1nnc(SCc2nc3ccccc3[nH]2)s1 | 5.7 | 13.5 | 5.6 | -1.3 | 1.4 | 90.9
O=C(COC(=O)c1cc(=O)[nH]c(=O)[nH]1)Nc1cccc(Cl)c1 | 0.2 | . | 0.1 | . | -5.0 | 97.9
Cc1ccccc1NS(=O)(=O)c1ccc(C(=O)NCC(C)(C)N2CCOCC2)cc1 | 2.0 | 7.3 | -4.7 | . | 6.9 | 96.2
O=C(C#Cc1ccccc1)Nc1ccc(F)cc1 | -10.2 | -26.7 | 96.9* | 4.8 | 7.3 | 122.7
O=C(Cn1cnc2ccccc2c1=O)c1ccc(OC(F)F)cc1 | -2.1 | -10.4 | 4.8 | -18.8 | 42.1 | 38.6*
Cc1ccc(C(=O)NNC(=O)c2csc(N3CCOCC3)n2)o1 | -11.0 | 4.7 | . | . | 11.6 | 95.7*
CC1CCC(NC(=O)CN2C(=O)NC(C)(C)C2=O)CC1 (stereo unspecified) | 0.2 | 1.9 | 2.0 | . | -5.4 | 107.6
CC[C@]12c3[nH]c4ccc(Cl)cc4c3CCN1C(=O)[C@@H](CC(=O)NCc1ccc(OC)c(OC)c1)C[C@@H]2C(=O)N1CCN(C(=O)c2ccco2)CC1 | 6.9 | . | . | . | . | 90.5
Cc1ccc(CNC(=O)Nc2ccc3c(c2)N(C)C(=O)CS3)cc1 | 3.2 | 6.9 | -2.4 | 30.7* | 26.5 | 86.2
COC(=O)c1ccc2c(=O)n(CCN3CCOCC3)c(SCC(=O)Nc3ccc(C)cc3)nc2c1 | -12.0 | -0.9 | 99.0* | 6.5 | 10.9 | 107.8
CN1CCN(S(=O)(=O)c2ccc(NC(=S)NC(=O)C(C)(C)C)cc2)CC1 | -16.5 | -2.4 | 13.6 | 79.9* | 16.9 | 103.2
O=C(O)c1cccc(S(=O)(=O)Nc2ccc(N3CCCCC3)cc2)c1 | -5.8 | . | 98.7* | . | 1.6 | 91.7
Clc1cccc(CN2CCN(c3ncccn3)CC2)c1Cl | 2.5 | 9.7 | . | -18.9 | 26.8 | 106.5
C/C(=N\NS(=O)(=O)c1ccc(Br)cc1)c1ccc2c(c1)OCO2 | -2.2 | 0.7 | 30.9 | 5.4 | 22.8 | 106.3
CCN(CC(=O)Nc1c(F)cccc1F)C(=O)c1cccn1C | . | . | . | . | . | 101.9
CCN(CC)CCCNC(=O)c1cc(-c2ccc(O)cc2)on1 | -14.5 | 18.7 | 99.1* | -3.5 | 12.2 | 95.8
O=C(NC1CCCC1)c1ccc2c(c1)N(Cc1ccc(F)cc1)CCS2 | -1.3 | -16.9 | 38.8 | -2.8 | 12.5 | 99.0
CCN(CC)CCCNC(=O)c1cc2c(-c3ccc(Cl)cc3)nn(C)c2s1 | -4.0 | 8.5 | 93.9* | 10.6 | 16.6 | 92.4
CCn1c(SCC(=O)Nc2oc(C)c3c(C)n[nH]c(=O)c23)nnc1-c1ccco1 | . | . | . | . | . | 101.3
COc1ccccc1S(=O)(=O)N(C)C[C@H]1Oc2cc(C#CCC3CCCC3)ccc2S(=O)(=O)N([C@H](C)CO)C[C@H]1C | . | . | . | . | . | 115.1
CC(NS(=O)(=O)c1ccc(Br)s1)c1ccccc1 (stereo unspecified) | 31.1 | -7.1 | -13.8 | 6.1 | 23.5 | 101.4
SMILES | Arrestin-AP2 inh | PolyA inhibitor | ALR inh | NALP1 inh | NALP3 yeast inh | Pemphigus Ab inh
COc1cccc(-c2nc(CS(=O)CC(=O)NCc3ccc4c(c3)OCO4)c(C)o2)c1 (stereo unspecified) | 12.6 | 1.7 | 99.0* | -14.6 | 10.9 | 94.2
CCOc1ccc(NC(=O)C(C)Oc2ccc(C#N)cc2)cc1S(=O)(=O)N1CCCC1 (stereo unspecified) | -0.9 | . | -31.8 | . | 3.4 | 95.6
Cc1ccc(NC(=O)NNC(=O)C2CCN(Cc3ccc(F)cc3Cl)CC2)cc1 | 30.2 | 4.6 | -1.2 | -13.2 | 20.3 | 50.1*
Nc1ccc(/C=C/C(=O)c2ccco2)cc1 | . | -6.9 | 98.9* | 28.6 | 8.0 | 105.0
COc1ccc(C2=CSC3=NCCN23)cc1 | 33.3 | -1.7 | 53.4 | 10.5 | 1.5 | 88.8
Cc1cc(NS(=O)(=O)c2ccc(NC(=O)/C=C/c3ccco3)cc2)nc(C)n1 | 32.7 | 14.1 | 7.1 | 37.9* | 14.6 | 88.9
Cc1cc(Cl)c2oc(C(=O)N(C)Cc3nccn3C)c(C)c2c1 | -4.6 | -3.2 | . | 6.6 | 26.0 | 95.6
COc1cc(C(C)=NNC(=O)c2ccncc2)ccc1O | -7.1 | . | . | . | . | 92.6
c1ccc(-c2nc(-c3ccco3)n3ccccc23)cc1 | 26.4 | 2.3 | 93.8* | 13.6 | -1.2 | 108.2
CC(C)COC(=O)N(C)C[C@@H]1OCc2cnnn2CCCC(=O)N([C@@H](C)CO)C[C@H]1C | . | . | . | . | . | 102.7
CCOc1cc(/C=N/Nc2nc(C)cc(=O)[nH]2)ccc1O | -7.9 | -4.9 | 95.8* | -22.1 | -12.4 | 92.6
COCCn1c(SCc2cnc(-c3ccccc3)s2)nnc1-c1ccncc1 | 19.4 | -2.2 | 98.6* | 8.5 | 10.0 | 98.1
CCN(CC)c1ccc(CNCc2cccs2)cc1 | -20.7 | 16.2 | 99.0* | -25.7 | 19.1 | 112.5
Cc1c(Cl)cccc1NC(=S)N1CCN(c2ccc([N+](=O)[O-])cn2)CC1 | 6.2 | 1.9 | -2.8 | . | 22.6 | 90.5*
COc1ccc(C(C(=O)NCC2CCCO2)N(Cc2ccccc2)C(=O)CNC(=O)c2ccco2)cc1OC (stereo unspecified) | -3.0 | 2.1 | 47.2 | 0.7 | 2.1 | 109.8
O=C(NC(=S)Nc1nc2c(s1)CCCC2)c1ccccc1 | 7.4 | 5.1 | . | 7.3 | . | 99.5
O=C(CSc1nc(O)cc(=O)[nH]1)C1CC1 | 9.5 | 14.7 | 85.8* | 16.2 | 12.1 | 100.1
CC(C)NC(=S)NN(c1ccccc1)c1ccccc1 | 32.7 | -13.4 | 99.4* | 8.3 | -4.0 | 92.3
O=C(CNC(=O)c1ccccc1)NCC(=O)OCC(=O)c1ccc([N+](=O)[O-])cc1 | 3.5 | 1.9 | 97.1* | 13.9 | 0.3 | 100.9
COC(=O)CSC1=C(C#N)C(c2ccc3c(c2)OCO3)C2=C(CCCC2=O)N1 (stereo unspecified) | 32.2 | -7.2 | 98.9* | 8.6 | 19.9 | 103.6
COc1ccc(CNc2ncnc3sccc23)cc1 | 18.4 | 114.0* | -2.7 | 12.2 | 35.6 | 108.8
COc1ccc(C(=O)NNC(=O)C(=O)NC2CCCCC2)cc1 | -4.5 | -15.4 | 2.3 | -10.4 | 11.9 | 115.5
Cc1ccc(S(=O)(=O)Nc2ccccc2C(=O)N2CCCCC2C)c(C)c1NS(C)(=O)=O (stereo unspecified) | 0.6 | 7.6 | -0.7 | 5.1 | 21.8 | .
CCN1/C(=C/c2ccc3cc(C)ccc3[n+]2CC)Sc2cc(C)c(C)cc21 | -22.8 | . | . | 14.8 | 23.9 | 104.3
